Results published in ChEMBL document CHEMBL4364291, “Benzylideneacetone Derivatives Inhibit Osteoclastogenesis and Activate Osteoblastogenesis Independently Based on Specific Structure-Activity Relationship” (J Med Chem, 2019).
Activity calls are given as the source filed them. The calls are words filed in the database; no cut-off is given here.

Key:
[1] = Terminal half-life in ICR mouse at 50 mg/kg, po administered via gavage measured up to 8 hrs by LC-MS/HPLC analysis; type: ADME, organism-based; settings: in vivo, read-out: beta t1/2 (converted)
Procedure, shortened: (§1)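 Six-week-old male ICR mice (n = 3) were kept at 25 ± 2 °C on a 12 h light/dark cycle and dosed iv or po. Total plasma concentration (bound plus unbound) was plotted against time. Terminal T1/2 came from the elimination phase: a two-compartment fit for po dosing and a single-compartment fit for iv dosing.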

Mus musculus [2] = assay: Antiosteoporotic activity in ddY mouse model of OVX-induced osteoporosis assessed as increase in trabecular number in femur bone at 10 mg/kg, po administered once daily via gavage for 4 weeks by microcomputed tomographic analysis; type: functional, organism-based
Procedure, shortened: (§2)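 Female ddY mice were ovariectomized. Oral gavage began 1 week after surgery and ran once daily for 28 d. Vehicle was 300 μL PBS containing 0.5% (v/v) DMSO, also given to sham and OVX controls. Mice were then euthanized and femur and tibia fixed for CT imaging. Values are mean ± SD of four mice.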

Mus musculus [3] = assay: Antiosteoporotic activity in ddY mouse model of OVX-induced osteoporosis assessed as increase in cross-sectional thickness in femur bone at 10 mg/kg, po administered once daily via gavage for 4 weeks by microcomputed tomographic analysis; type: functional, organism-based; procedure, shortened: as §2
[4] = Cmax in ICR mouse at 10 mg/kg, po administered via gavage measured up to 8 hrs by LC-MS/HPLC analysis; type: ADME, organism-based; set-up: dose 10 mg/kg, route oral; settings: in vivo
Procedure, shortened: (§3)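 Six-week-old male ICR mice, housed at 25 ± 2 °C, 60 ± 10% humidity, 12 h light/dark. Dosing was iv at 2 mg/kg or po at 10 and 50 mg/kg. Plasma concentrations were total, bound plus unbound. AUC∞ is from time zero to infinity. F = (AUCpo/AUCiv) × 100. Cmax and AUC∞ are mean ± SD of three mice.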

[5] = Cmax in ICR mouse at 50 mg/kg, po administered via gavage measured up to 8 hrs by LC-MS/HPLC analysis; type: ADME, organism-based; set-up: dose 50 mg/kg, route oral; settings: in vivo; procedure, shortened: as §3
[6] = Cytotoxicity against mouse RAW264.7 cells after 24 hrs by MTT assay; type: cell-based; settings: read-out: LD50
Procedure, shortened: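 RAW264.7 macrophages (preosteoclast line) were kept in DMEM at 37 °C under 5% CO2 and tested without RANKL. MTT read-out of growth and survival, expressed as LD50.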

Mus musculus [7] = assay: Antiosteoporotic activity in ddY mouse model of OVX-induced osteoporosis assessed as increase in femur bone mineral density at 10 mg/kg, po administered once daily via gavage for 4 weeks by microcomputed tomographic analysis; type: functional, organism-based; procedure, shortened: as §2
[8] = Toxicity in ddY mouse model of OVX-induced osteoporosis assessed as increase in body weight at 10 mg/kg, po administered once daily via gavage for 4 weeks measured 5 weeks post OVX-challenge; type: organism-based; settings: in vivo, 840 h
Procedure, shortened: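 Dosing of ddY mice began one week after ovariectomy: compound in 300 μL of 0.5% (v/v) DMSO-containing PBS by gavage once daily for 28 d. OVX and sham controls received vehicle. Body weight was compared with sham control 5 weeks after OVX.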

[9] = AUC (0 to infinity) in ICR mouse at 10 mg/kg, po administered via gavage measured up to 8 hrs by LC-MS/HPLC analysis; type: ADME, organism-based; set-up: dose 10 mg/kg, route oral, time infinity; settings: in vivo; procedure, shortened: as §3
[10] = Oral bioavailability in ICR mouse at 50 mg/kg administered via gavage measured up to 8 hrs by LC-MS/HPLC analysis; type: ADME, organism-based; settings: in vivo; procedure, shortened: as §3
Mus musculus [11] = assay: Antiosteoporotic activity in ddY mouse model of OVX-induced osteoporosis assessed as increase in new bone volume in femur bone at 10 mg/kg, po administered once daily via gavage for 4 weeks by microcomputed tomographic analysis; type: functional, organism-based; procedure, shortened: as §2
Mus musculus [12] = assay: Antiosteoporotic activity in ddY mouse model of OVX-induced osteoporosis assessed as increase in trabecular thickness in femur bone at 10 mg/kg, po administered once daily via gavage for 4 weeks by microcomputed tomographic analysis; type: functional, organism-based; procedure, shortened: as §2
MC3T3-E1 [13] = assay: Osteo-blastogenic activity in mouse MC3T3-E1 cells assessed as stimulation of ALP activity at 10 uM supplemented with fresh medium every 3 to 4 days and measured after 14 days relative to control; type: functional
Procedure, shortened: (§4)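 MC3T3-E1 subclone 4 osteoblastic cells were grown in α-MEM at 37 °C under 5% CO2 with compound present during differentiation. ALP activity was read 14 d after induction and expressed as % of untreated cells. Values are mean ± SD of three independent experiments.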

[14] = Inhibition of M-CSF/RANKL-induced osteoclast differentiation in C57BL/6 mouse bone marrow macrophage assessed as reduction in multinucleated TRAP+ cells incubated for 6 days with fresh media replacement on day 3 and measured on day 6 by TRAP staining-based microscopic analysis; type: functional, cell-based; settings: C57BL/6, BMDM
Procedure, shortened: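 BMM came from femur and tibia marrow of 5–8-week-old male C57BL/6 mice and were purified over lymphocyte separation medium. Cells, 1 × 10^5 per well, were grown in α-MEM/10% FBS with M-CSF (60 ng/mL) and RANKL (150 ng/mL) for 6 d, medium changed day 3. Compound range was 0.01−100 μM. TRAP+ multinucleated cells were counted on day 6.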

[15] = Terminal half-life in ICR mouse at 2 mg/kg, iv measured up to 8 hrs by LC-MS/HPLC analysis; type: ADME, organism-based; settings: in vivo, read-out: beta t1/2 (converted); procedure, shortened: as §1
Mus musculus [16] = assay: Antiosteoporotic activity in ddY mouse model of OVX-induced osteoporosis assessed as increase in ratio of bone volume/trabecular volume in femur bone at 10 mg/kg, po administered once daily via gavage for 4 weeks by microcomputed tomographic analysis; type: functional, organism-based; procedure, shortened: as §2
[17] = Oral bioavailability in ICR mouse at 10 mg/kg administered via gavage measured up to 8 hrs by LC-MS/HPLC analysis; type: ADME, organism-based; settings: in vivo; procedure, shortened: as §3
Mus musculus [18] = assay: Antiosteoporotic activity in ddY mouse model of OVX-induced osteoporosis assessed as reduction in trabecular separation in femur bone at 10 mg/kg, po administered once daily via gavage for 4 weeks by microcomputed tomographic analysis; type: functional, organism-based; procedure, shortened: as §2
[19] = AUC (0 to infinity) in ICR mouse at 2 mg/kg, iv measured up to 8 hrs by LC-MS/HPLC analysis; type: ADME, organism-based; set-up: dose 2 mg/kg, time infinity, route intravenous; settings: in vivo; procedure, shortened: as §3
[20] = Terminal half-life in ICR mouse at 10 mg/kg, po administered via gavage measured up to 8 hrs by LC-MS/HPLC analysis; type: ADME, organism-based; settings: in vivo, read-out: beta t1/2 (converted); procedure, shortened: as §1
MC3T3-E1 [21] = assay: Osteo-blastogenic activity in mouse MC3T3-E1 cells assessed as stimulation of ALP activity at 50 uM supplemented with fresh medium every 3 to 4 days and measured after 14 days relative to control; type: functional; procedure, shortened: as §4
[22] = AUC (0 to infinity) in ICR mouse at 50 mg/kg, po administered via gavage measured up to 8 hrs by LC-MS/HPLC analysis; type: ADME, organism-based; set-up: dose 50 mg/kg, time infinity, route oral; settings: in vivo; procedure, shortened: as §3
MC3T3-E1 [23] = assay: Induction of osteoblast differentiation in ascorbic acid/beta-glycerophosphate-induced mouse MC3T3-E1 cells co-cultured with C57BL/6 mouse bone marrow macrophages at 10 uM measured on day 6 by TRAP staining-based inverted microscopic analysis; type: functional, cell-based
MC3T3-E1 [24] = assay: Induction of osteoblast differentiation in ascorbic acid/beta-glycerophosphate-induced mouse MC3T3-E1 cells assessed as increase in RUNX2 expression at 50 uM after 14 days by Western blot analysis relative to control; type: functional
Procedure, shortened: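 MC3T3-E1 cells were induced with osteoblast differentiation factors, with or without 50 μM compound, for 21 d. Cells were harvested at 7, 14 and 21 d and RUNX2 was quantified by Western blot against untreated differentiated cells. The negative control lacked differentiation factors. Values are mean ± SD of three independent experiments.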

COc1ccc(/C=C/C(C)=O)cc1O
half-life [1]: 2.2 h
Activity (Mus musculus [2]): Active
Activity (Mus musculus [3]): Active
Cmax [4]: 160 nM
Cmax [5]: 880 nM
CC50 at 24 h [6]: > 5000 µM
Activity (Mus musculus [7]): Active
Activity [8]: Toxic
AUC(0-inf) [9]: 0.14 µM·h
bioavailability [10]: 29%
Activity (Mus musculus [11]): Active
Activity (Mus musculus [12]): Active
Activity (MC3T3-E1 [13]): 100%
IC50 [14]: 0.11 µM
half-life [15]: 1 h
Activity (Mus musculus [16]): Active
bioavailability [17]: 26%
Activity (Mus musculus [18]): Active
AUC(0-inf) [19]: 0.1 µM·h
half-life [20]: 1.2 h
Activity (MC3T3-E1 [21]): 180%
AUC(0-inf) [22]: 0.72 µM·h

CC(=O)/C=C/c1ccc(O)c(O)c1
half-life [1]: 3.1 h
Activity (Mus musculus [2]): Active
Activity (Mus musculus [3]): Active
Cmax [4]: 200 nM
Cmax [5]: 1100 nM
CC50 at 24 h [6]: 500 µM
Activity (Mus musculus [7]): Active
Activity [8]: Toxic
AUC(0-inf) [9]: 0.14 µM·h
bioavailability [10]: 76%
Activity (Mus musculus [11]): Active
Activity (Mus musculus [12]): Active
Activity (MC3T3-E1 [13]): 120%
Activity (MC3T3-E1 [23]): Active
IC50 [14]: 7.8 µM
fold change (FC) (MC3T3-E1 [24]): 1.4
half-life [15]: 0.4 h
Activity (Mus musculus [16]): Active
bioavailability [17]: 66%
Activity (Mus musculus [18]): Active
AUC(0-inf) [19]: 0.039 µM·h
half-life [20]: 2.1 h
Activity (MC3T3-E1 [21]): 280%
AUC(0-inf) [22]: 0.66 µM·h
